Results published in ChEMBL document CHEMBL5108087, “Synthesis and biological evaluation of paeoveitol D derivatives as new melatonin receptor agonists with antidepressant activities” (RSC Med Chem, 2022).
pEC50: −log10 of the molar value. Calls of active or inactive are those of the source. No cut-off for these calls is given here.

Assays:
[1] = test system: HEK293T; assay: (§1) Agonist activity at human MT1 N162A mutant receptor transfected in HEK293T cells co-transfected with tet-inducible luciferase reporter plasmid, pCDNA3.1(+)-CMV-betaArrestin2-tev plasmid and TANGO plasmid assessed as shift in concentration response curve incubated for 24 hrs by TANGO-GPCR assay based luminescence plate reader analysis relative to agomelatine; assay type: cell-based; conditions: filed as agonist
Summary of the method: (§2)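 293T cells transiently transfected with tet-inducible luciferase reporter, pCDNA3.1(+)-CMV-bArrestin2-tev and TANGO receptor plasmids (wild-type or point mutant). Next day plated at 20 000 cells/well on poly-L-lysine; drug added day 3. Day 4, Bright-Glo added, 20 min, then luminescence read. Concentration–response curves fitted; data mean ± SD.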

[2] = biological target: T1, Melatonin receptor type 1B (Homo sapiens, UniProt P49286); assay: as §1, with “MT2” for “MT1 N162A mutant”, “relative luminescence unit” for “shift in concentration response curve”, “analysis” for “analysis relative to agomelatine”; assay type: functional, cell-based
T1 sequence (P49286 whole entry): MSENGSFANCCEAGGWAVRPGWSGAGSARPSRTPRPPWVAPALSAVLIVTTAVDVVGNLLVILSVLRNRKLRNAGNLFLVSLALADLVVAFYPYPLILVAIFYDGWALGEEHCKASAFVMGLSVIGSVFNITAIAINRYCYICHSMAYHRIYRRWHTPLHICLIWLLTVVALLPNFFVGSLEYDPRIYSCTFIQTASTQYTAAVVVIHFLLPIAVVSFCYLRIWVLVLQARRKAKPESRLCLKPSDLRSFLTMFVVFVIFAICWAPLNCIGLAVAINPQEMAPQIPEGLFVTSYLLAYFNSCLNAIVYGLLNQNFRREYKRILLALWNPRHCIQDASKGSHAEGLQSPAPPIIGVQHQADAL

[3] = biological target: Melatonin receptor type 1A (Homo sapiens, UniProt P48039); assay: as §1, with “MT1” for “MT1 N162A mutant”, “tango arrestin recruitment” for “shift in concentration response curve”, “analysis” for “analysis relative to agomelatine”; assay type: functional, cell-based
Chain of Melatonin receptor type 1A (P48039 whole entry): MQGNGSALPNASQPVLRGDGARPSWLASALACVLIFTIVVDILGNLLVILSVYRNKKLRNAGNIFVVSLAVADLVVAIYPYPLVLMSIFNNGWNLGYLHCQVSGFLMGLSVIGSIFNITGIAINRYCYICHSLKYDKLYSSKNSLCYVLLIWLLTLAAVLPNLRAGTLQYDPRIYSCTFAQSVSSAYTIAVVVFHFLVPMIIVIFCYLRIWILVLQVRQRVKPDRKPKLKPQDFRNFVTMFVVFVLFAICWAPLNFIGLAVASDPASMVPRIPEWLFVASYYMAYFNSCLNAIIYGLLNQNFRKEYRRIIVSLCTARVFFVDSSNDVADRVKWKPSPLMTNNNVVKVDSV

[4] = test system: HEK293T; assay: as §1, with “Q181A” for “N162A”; assay type: cell-based; conditions: filed as agonist; summary of the method: as §2

With `COc1ccc2[nH]c(-c3ccccc3)c(CCNC(C)=O)c2c1` the Activity [1] was “Active”, the pEC50 [2] was 5.15 and the pEC50 [3] was 7.78. For the same compound, the Activity [4] was “Active”.
